According to ChEMBL document CHEMBL1128374, “Preparation and in vitro activities of ethers of [D-serine]8-cyclosporin” (J Med Chem, 1995):
Values after ≈ are worked out from the molar mass of the structure shown.

Experiments:
Format in all cases: functional
Mus musculus [1] = species: Mus musculus; assay: In vitro efficacy on humoral immune response by Mishell-Dutton assay (MD).
Outline: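 Spleen lymphocytes from female OF1 mice (ca. 10 x 10^6) cultured 3 days with sheep erythrocytes (ca. 30 x 10^6) and test compound. Cells then plated on agar with fresh erythrocytes; plaques form by complement lysis. Read-out is the count of antibody-producing plaque-forming cells. Cyclosporin A run in parallel.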

Mus musculus [2] = species: Mus musculus; assay: In vitro efficacy to suppress lymphocyte proliferation as measured by the incorporation of a labeled precursor ([3H]- thymidine) into DNA in Mixed Lymphocyte reaction (MLR).
Outline: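 Cells from spleens of female CBA mice aged 8–10 weeks (ca. 5 x 10^5). Compounds made up at 20 mg/mL in 9:1 (v/v) ethanol/Tween 80, then diluted in saline before adding to medium. Four concentrations per compound across 1.8–1000 ng/mL, in triplicate cultures. IC50 is the calculated concentration giving 50% inhibition of proliferation. Cyclosporin A run in parallel as control.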

Mus musculus [3] = species: Mus musculus; assay: In vitro inhibition of interleukin-2 (IL-2) production induced by stimulating lymphocytes derived from mouse spleens with the […]; conditions: Spleen
Outline: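 Compounds added with concanavalin A to the primary culture; supernatants collected at 48 h. IL-2 content measured by growth of IL-2-dependent CTLL cells, read as tritiated thymidine incorporation after 48 h. IC50 determined, with cyclosporin A run in parallel.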

IC50 (Mus musculus [1]) [µg/mL]	IC50 (Mus musculus [3]) [µg/mL]	SMILES	IC50 (Mus musculus [2]) [µg/mL]
0.036 (≈ 0.0279 µM)	–	C/C=C/C[C@@H](C)[C@@H](O)[C@H]1C(=O)N[C@@H](CC)C(=O)N(C)CC(=O)N(C)[C@@H](CC(C)C)C(=O)N[C@@H](C(C)C)C(=O)N(C)[C@@H](CC(C)C)C(=O)N[C@@H](C)C(=O)N[C@H](COC/C=C/CO)C(=O)N(C)[C@@H](CC(C)C)C(=O)N(C)[C@@H](CC(C)C)C(=O)N(C)[C@@H](C(C)C)C(=O)N1C	0.07 (≈ 0.0543 µM)
0.023 (≈ 0.0183 µM)	–	C/C=C/C[C@@H](C)[C@@H](O)[C@H]1C(=O)N[C@@H](CC)C(=O)N(C)CC(=O)N(C)[C@@H](CC(C)C)C(=O)N[C@@H](C(C)C)C(=O)N(C)[C@@H](CC(C)C)C(=O)N[C@@H](C)C(=O)N[C@H](COCC#N)C(=O)N(C)[C@@H](CC(C)C)C(=O)N(C)[C@@H](CC(C)C)C(=O)N(C)[C@@H](C(C)C)C(=O)N1C	0.01 (≈ 0.00795 µM)
0.078 (≈ 0.0604 µM)	–	C/C=C/C[C@@H](C)[C@@H](O)[C@H]1C(=O)N[C@@H](CC)C(=O)N(C)CC(=O)N(C)[C@@H](CC(C)C)C(=O)N[C@@H](C(C)C)C(=O)N(C)[C@@H](CC(C)C)C(=O)N[C@@H](C)C(=O)N[C@H](COCC(C)(C)O)C(=O)N(C)[C@@H](CC(C)C)C(=O)N(C)[C@@H](CC(C)C)C(=O)N(C)[C@@H](C(C)C)C(=O)N1C	0.05 (≈ 0.0387 µM)
0.725 (≈ 0.55 µM)	–	C/C=C/C[C@@H](C)[C@@H](O)[C@H]1C(=O)N[C@@H](CC)C(=O)N(C)CC(=O)N(C)[C@@H](CC(C)C)C(=O)N[C@@H](C(C)C)C(=O)N(C)[C@@H](CC(C)C)C(=O)N[C@@H](C)C(=O)N[C@H](COCC(=O)OC(C)C)C(=O)N(C)[C@@H](CC(C)C)C(=O)N(C)[C@@H](CC(C)C)C(=O)N(C)[C@@H](C(C)C)C(=O)N1C	0.1 (≈ 0.0758 µM)
0.078 (≈ 0.0572 µM)	–	C/C=C/C[C@@H](C)[C@@H](O)[C@H]1C(=O)N[C@@H](CC)C(=O)N(C)CC(=O)N(C)[C@@H](CC(C)C)C(=O)N[C@@H](C(C)C)C(=O)N(C)[C@@H](CC(C)C)C(=O)N[C@@H](C)C(=O)N[C@H](COCCOCC(=O)OC(C)C)C(=O)N(C)[C@@H](CC(C)C)C(=O)N(C)[C@@H](CC(C)C)C(=O)N(C)[C@@H](C(C)C)C(=O)N1C	0.05 (≈ 0.0367 µM)
0.065 (≈ 0.0504 µM)	–	C/C=C/C[C@@H](C)[C@@H](O)[C@H]1C(=O)N[C@@H](CC)C(=O)N(C)CC(=O)N(C)[C@@H](CC(C)C)C(=O)N[C@@H](C(C)C)C(=O)N(C)[C@@H](CC(C)C)C(=O)N[C@@H](C)C(=O)N[C@H](COCC(=O)OC)C(=O)N(C)[C@@H](CC(C)C)C(=O)N(C)[C@@H](CC(C)C)C(=O)N(C)[C@@H](C(C)C)C(=O)N1C	0.044 (≈ 0.0341 µM)
0.21 (≈ 0.158 µM)	–	C/C=C/C[C@@H](C)[C@@H](O)[C@H]1C(=O)N[C@@H](CC)C(=O)N(C)CC(=O)N(C)[C@@H](CC(C)C)C(=O)N[C@@H](C(C)C)C(=O)N(C)[C@@H](CC(C)C)C(=O)N[C@@H](C)C(=O)N[C@H](COCCC2OCCCO2)C(=O)N(C)[C@@H](CC(C)C)C(=O)N(C)[C@@H](CC(C)C)C(=O)N(C)[C@@H](C(C)C)C(=O)N1C	0.12 (≈ 0.09 µM)
0.1 (≈ 0.074 µM)	–	C/C=C/C[C@@H](C)[C@@H](O)[C@H]1C(=O)N[C@@H](CC)C(=O)N(C)CC(=O)N(C)[C@@H](CC(C)C)C(=O)N[C@@H](C(C)C)C(=O)N(C)[C@@H](CC(C)C)C(=O)N[C@@H](C)C(=O)N[C@H](COCCOCCOCCO)C(=O)N(C)[C@@H](CC(C)C)C(=O)N(C)[C@@H](CC(C)C)C(=O)N(C)[C@@H](C(C)C)C(=O)N1C	0.47 (≈ 0.348 µM)
0.09 (≈ 0.0697 µM)	–	C/C=C/C[C@@H](C)[C@@H](O)[C@H]1C(=O)N[C@@H](CC)C(=O)N(C)CC(=O)N(C)[C@@H](CC(C)C)C(=O)N[C@@H](C(C)C)C(=O)N(C)[C@@H](CC(C)C)C(=O)N[C@@H](C)C(=O)N[C@H](COCCCCO)C(=O)N(C)[C@@H](CC(C)C)C(=O)N(C)[C@@H](CC(C)C)C(=O)N(C)[C@@H](C(C)C)C(=O)N1C	0.094 (≈ 0.0728 µM)
0.24 (≈ 0.178 µM)	–	C/C=C/C[C@@H](C)[C@@H](O)[C@H]1C(=O)N[C@@H](CC)C(=O)N(C)CC(=O)N(C)[C@@H](CC(C)C)C(=O)N[C@@H](C(C)C)C(=O)N(C)[C@@H](CC(C)C)C(=O)N[C@@H](C)C(=O)N[C@H](COC/C=C/CBr)C(=O)N(C)[C@@H](CC(C)C)C(=O)N(C)[C@@H](CC(C)C)C(=O)N(C)[C@@H](C(C)C)C(=O)N1C	0.09 (≈ 0.0666 µM)
–	0.014 (≈ 0.00988 µM)	C/C=C/C[C@@H](C)[C@@H](O)[C@H]1C(=O)N[C@@H](CC)C(=O)N(C)CC(=O)N(C)[C@@H](CC(C)C)C(=O)N[C@@H](C(C)C)C(=O)N(C)[C@@H](CC(C)C)C(=O)N[C@@H](C)C(=O)N[C@H](COCCOS(=O)(=O)c2ccc(C)cc2)C(=O)N(C)[C@@H](CC(C)C)C(=O)N(C)[C@@H](CC(C)C)C(=O)N(C)[C@@H](C(C)C)C(=O)N1C	0.05 (≈ 0.0353 µM)
0.04 (≈ 0.0301 µM)	–	C/C=C/C[C@@H](C)[C@@H](O)[C@H]1C(=O)N[C@@H](CC)C(=O)N(C)CC(=O)N(C)[C@@H](CC(C)C)C(=O)N[C@@H](C(C)C)C(=O)N(C)[C@@H](CC(C)C)C(=O)N[C@@H](C)C(=O)N[C@H](COC/C=C/COC(C)=O)C(=O)N(C)[C@@H](CC(C)C)C(=O)N(C)[C@@H](CC(C)C)C(=O)N(C)[C@@H](C(C)C)C(=O)N1C	0.04 (≈ 0.0301 µM)
0.53 (≈ 0.377 µM)	–	C/C=C/C[C@@H](C)[C@@H](O)[C@H]1C(=O)N[C@@H](CC)C(=O)N(C)CC(=O)N(C)[C@@H](CC(C)C)C(=O)N[C@@H](C(C)C)C(=O)N(C)[C@@H](CC(C)C)C(=O)N[C@@H](C)C(=O)N[C@H](COCCOCCOCC(=O)OC(C)C)C(=O)N(C)[C@@H](CC(C)C)C(=O)N(C)[C@@H](CC(C)C)C(=O)N(C)[C@@H](C(C)C)C(=O)N1C	0.35 (≈ 0.249 µM)
–	–	C/C=C/C[C@@H](C)[C@@H](O)[C@H]1C(=O)N[C@@H](CC)C(=O)N(C)CC(=O)N(C)[C@@H](CC(C)C)C(=O)N[C@@H](C(C)C)C(=O)N(C)[C@@H](CC(C)C)C(=O)N[C@@H](C)C(=O)N2CCCC[C@@H]2C(=O)N(C)[C@@H](CC(C)C)C(=O)N(C)[C@@H](CC(C)C)C(=O)N(C)[C@@H](C(C)C)C(=O)N1C	0.029 (≈ 0.0233 µM)
–	–	C/C=C/C[C@@H](C)[C@@H](O)[C@H]1C(=O)N[C@@H](CC)C(=O)N(C)CC(=O)N(C)[C@@H](CC(C)C)C(=O)N[C@@H](C(C)C)C(=O)N(C)[C@@H](CC(C)C)C(=O)N[C@@H](C)C(=O)N2COC[C@@H]2C(=O)N(C)[C@@H](CC(C)C)C(=O)N(C)[C@@H](CC(C)C)C(=O)N(C)[C@@H](C(C)C)C(=O)N1C	0.118 (≈ 0.0959 µM)
0.009 (≈ 0.00705 µM)	–	C/C=C/C[C@@H](C)[C@@H](O)[C@H]1C(=O)N[C@@H](CC)C(=O)N(C)CC(=O)N(C)[C@@H](CC(C)C)C(=O)N[C@@H](C(C)C)C(=O)N(C)[C@@H](CC(C)C)C(=O)N[C@@H](C)C(=O)N[C@H](COCCCO)C(=O)N(C)[C@@H](CC(C)C)C(=O)N(C)[C@@H](CC(C)C)C(=O)N(C)[C@@H](C(C)C)C(=O)N1C	0.02 (≈ 0.0157 µM)
–	0.003 (≈ 0.00241 µM)	C/C=C/C[C@@H](C)[C@@H](O)[C@H]1C(=O)N[C@@H](CC)C(=O)N(C)CC(=O)N(C)[C@@H](CC(C)C)C(=O)N[C@@H](C(C)C)C(=O)N(C)[C@@H](CC(C)C)C(=O)N[C@@H](C)C(=O)N2CCOC[C@@H]2C(=O)N(C)[C@@H](CC(C)C)C(=O)N(C)[C@@H](CC(C)C)C(=O)N(C)[C@@H](C(C)C)C(=O)N1C	0.006 (≈ 0.00482 µM)
0.087 (≈ 0.0676 µM)	–	C/C=C/C[C@@H](C)[C@@H](O)[C@H]1C(=O)N[C@@H](CC)C(=O)N(C)CC(=O)N(C)[C@@H](CC(C)C)C(=O)N[C@@H](C(C)C)C(=O)N(C)[C@@H](CC(C)C)C(=O)N[C@@H](C)C(=O)N[C@H](COCCN=[N+]=[N-])C(=O)N(C)[C@@H](CC(C)C)C(=O)N(C)[C@@H](CC(C)C)C(=O)N(C)[C@@H](C(C)C)C(=O)N1C	0.11 (≈ 0.0854 µM)
